pIC50, pKi: −log10 of the molar value. ≈ marks a conversion by molar mass, not a printed value.
Experiments:
HEK293 = test: Inhibition of beta-amyloid peptide production in HEK293 cell line; assay type: functional, cell-based; conditions: Homo sapiens
Matrilysin = target: T1, Matrilysin (Homo sapiens, UniProt P09237); test: Inhibition of MMP7
T1 sequence (P09237 whole entry): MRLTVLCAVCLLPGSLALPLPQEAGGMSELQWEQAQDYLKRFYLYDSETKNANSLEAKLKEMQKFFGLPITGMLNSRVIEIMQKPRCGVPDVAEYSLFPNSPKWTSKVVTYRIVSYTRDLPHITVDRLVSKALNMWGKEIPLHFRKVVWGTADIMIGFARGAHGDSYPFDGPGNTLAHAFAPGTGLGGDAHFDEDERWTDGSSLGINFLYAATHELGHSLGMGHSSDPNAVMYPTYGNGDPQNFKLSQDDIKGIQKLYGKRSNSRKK

Collagenase 3 = Collagenase 3 (Homo sapiens, UniProt P45452); test: Inhibition of MMP13
[1] = target: Matrix metalloproteinase-9 (Homo sapiens, UniProt P14780); test: Inhibition of MMP9
[2] = target: 72 kDa type IV collagenase (Homo sapiens, UniProt P08253); test: Inhibition of MMP2
Interstitial collagenase = target: T2, Interstitial collagenase (Homo sapiens, UniProt P03956); test: Inhibition of MMP1
T2 sequence (P03956 whole entry): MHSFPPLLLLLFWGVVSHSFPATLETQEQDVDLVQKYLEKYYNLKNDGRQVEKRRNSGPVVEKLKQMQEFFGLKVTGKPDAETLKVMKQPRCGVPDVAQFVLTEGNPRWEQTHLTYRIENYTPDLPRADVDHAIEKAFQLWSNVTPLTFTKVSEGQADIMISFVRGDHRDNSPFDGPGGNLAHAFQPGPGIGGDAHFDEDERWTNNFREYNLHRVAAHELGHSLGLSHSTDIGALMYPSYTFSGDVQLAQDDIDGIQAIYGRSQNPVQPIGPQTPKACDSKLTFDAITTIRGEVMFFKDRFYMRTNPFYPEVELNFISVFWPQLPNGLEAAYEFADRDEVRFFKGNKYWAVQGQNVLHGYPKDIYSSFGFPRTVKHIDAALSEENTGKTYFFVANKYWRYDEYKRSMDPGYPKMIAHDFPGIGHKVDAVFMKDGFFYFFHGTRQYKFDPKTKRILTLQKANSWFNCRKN

Stromelysin-2 = Stromelysin-2 (Homo sapiens, UniProt P09238); test: Inhibition of MMP10
[3] = target: Matrix metalloproteinase-14 (Homo sapiens, UniProt P50281); test: Inhibition of MMP14
[4] = target: Disintegrin and metalloproteinase domain-containing protein 17 (Homo sapiens, UniProt P78536)
[5] = Cmax in Beagle dog at 0.5 mg/kg, po; assay type: ADME, organism-based, Canis lupus familiaris; set-up: dose 0.5 mg/kg, route oral; conditions: in vivo
Summary of the method: (§1)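 Beagle dogs were dosed in cassette format with up to nine other compounds. Doses were kept low to limit interactions: 0.25 mg/kg iv and 0.5 or 1.0 mg/kg po. Pharmacokinetic parameters were derived from these dosings.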

[6] = Inhibition of gamma secretase mediated Notch1 signalling in NIH3T3 cells; assay type: functional, cell-based; conditions: Mus musculus
Summary of the method: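 NIH3T3 cells were grown in DMEM with 10% calf serum, penicillin/streptomycin, 2 mM L-glutamine and 1 mM pyruvate. They were transiently batch-transfected for 24 h with mouse Notch-1 ΔE, vector DNA and a CBF1-luciferase reporter (four tandem CBF1 binding elements). Cells were then replated in defined medium with 0.0125% BSA, treated with serial compound dilutions for 20 h, and read by luciferase luminescence.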

[7] = Percent of unbound ligand in Beagle dog at 0.5 mg/kg, po; assay type: ADME, organism-based, Canis lupus familiaris; set-up: dose 0.5 mg/kg, route oral; conditions: in vivo
[8] = Clearance in Beagle dog at 0.5 mg/kg, po; assay type: ADME, organism-based, Canis lupus familiaris; set-up: dose 0.5 mg/kg, route oral; conditions: in vivo; summary of the method: as §1
[9] = Half life in Beagle dog at 0.5 mg/kg, po; assay type: ADME, organism-based, Canis lupus familiaris; set-up: dose 0.5 mg/kg, route oral; conditions: in vivo; summary of the method: as §1
[10] = Oral bioavailability in Beagle dog at 0.5 mg/kg, po; assay type: ADME, organism-based, Canis lupus familiaris; conditions: in vivo; summary of the method: as §1
Canis familiaris [11] = test: Volume of distribution in Beagle dog at 0.5 mg/kg, po; assay type: ADME, organism-based, Canis lupus familiaris; set-up: dose 0.5 mg/kg, route oral; conditions: in vivo; summary of the method: as §1
[12] = Solubility at pH 7.4; assay type: physicochemical; conditions: buffer
Canis familiaris [13] = test: Volume of distribution in Beagle dog at 1 mg/kg, po; assay type: ADME, organism-based, Canis lupus familiaris; set-up: dose 1 mg/kg, route oral; conditions: in vivo; summary of the method: as §1
[14] = Clearance in Beagle dog at 1 mg/kg, po; assay type: ADME, organism-based, Canis lupus familiaris; set-up: dose 1 mg/kg, route oral; conditions: in vivo; summary of the method: as §1
[15] = Half life in Beagle dog at 1 mg/kg, po; assay type: ADME, organism-based, Canis lupus familiaris; set-up: dose 1 mg/kg, route oral; conditions: in vivo; summary of the method: as §1
[16] = Cmax in Beagle dog at 1 mg/kg, po; assay type: ADME, organism-based, Canis lupus familiaris; set-up: dose 1 mg/kg, route oral; conditions: in vivo; summary of the method: as §1
[17] = Oral bioavailability in Beagle dog at 1 mg/kg, po; assay type: ADME, organism-based, Canis lupus familiaris; conditions: in vivo
Summary of the method: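 Beagle dogs given compounds in cassette format with up to nine other compounds. Doses were kept low to limit interactions: 0.25 mg/kg iv, and 0.5 or 1.0 mg/kg po.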

Stromelysin-2, sequence (P09238 whole entry): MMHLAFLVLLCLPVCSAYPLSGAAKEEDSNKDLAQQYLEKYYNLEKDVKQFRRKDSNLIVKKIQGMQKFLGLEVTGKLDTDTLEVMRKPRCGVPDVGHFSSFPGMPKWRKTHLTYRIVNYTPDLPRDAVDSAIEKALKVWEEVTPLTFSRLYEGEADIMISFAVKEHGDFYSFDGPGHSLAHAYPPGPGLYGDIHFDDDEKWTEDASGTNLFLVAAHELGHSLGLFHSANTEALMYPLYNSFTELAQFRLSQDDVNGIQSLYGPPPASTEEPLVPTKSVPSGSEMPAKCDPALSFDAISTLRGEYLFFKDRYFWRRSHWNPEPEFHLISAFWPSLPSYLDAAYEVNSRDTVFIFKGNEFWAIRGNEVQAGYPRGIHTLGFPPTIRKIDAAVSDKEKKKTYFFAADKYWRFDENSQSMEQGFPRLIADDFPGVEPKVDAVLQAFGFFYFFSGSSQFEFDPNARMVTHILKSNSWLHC
Matrix metalloproteinase-9, sequence (P14780 whole entry): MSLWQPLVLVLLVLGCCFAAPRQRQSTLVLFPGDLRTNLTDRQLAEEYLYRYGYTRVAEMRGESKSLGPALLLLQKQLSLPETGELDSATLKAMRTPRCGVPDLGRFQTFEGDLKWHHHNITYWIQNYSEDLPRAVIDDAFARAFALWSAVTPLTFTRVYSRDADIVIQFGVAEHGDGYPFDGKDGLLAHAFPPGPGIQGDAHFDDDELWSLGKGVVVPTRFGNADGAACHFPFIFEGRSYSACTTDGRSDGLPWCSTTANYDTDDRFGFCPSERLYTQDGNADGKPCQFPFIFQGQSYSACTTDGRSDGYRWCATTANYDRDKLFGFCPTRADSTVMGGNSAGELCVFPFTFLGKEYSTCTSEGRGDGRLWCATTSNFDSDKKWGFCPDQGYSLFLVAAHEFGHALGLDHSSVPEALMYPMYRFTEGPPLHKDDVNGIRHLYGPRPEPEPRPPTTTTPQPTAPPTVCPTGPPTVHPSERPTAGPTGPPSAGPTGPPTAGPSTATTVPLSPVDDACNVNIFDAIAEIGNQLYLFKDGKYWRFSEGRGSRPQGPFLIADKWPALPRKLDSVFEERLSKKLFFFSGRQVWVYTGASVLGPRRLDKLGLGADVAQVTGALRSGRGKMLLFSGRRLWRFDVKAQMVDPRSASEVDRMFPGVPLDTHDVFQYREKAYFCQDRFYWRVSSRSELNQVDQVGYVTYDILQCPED
72 kDa type IV collagenase, sequence (P08253 whole entry): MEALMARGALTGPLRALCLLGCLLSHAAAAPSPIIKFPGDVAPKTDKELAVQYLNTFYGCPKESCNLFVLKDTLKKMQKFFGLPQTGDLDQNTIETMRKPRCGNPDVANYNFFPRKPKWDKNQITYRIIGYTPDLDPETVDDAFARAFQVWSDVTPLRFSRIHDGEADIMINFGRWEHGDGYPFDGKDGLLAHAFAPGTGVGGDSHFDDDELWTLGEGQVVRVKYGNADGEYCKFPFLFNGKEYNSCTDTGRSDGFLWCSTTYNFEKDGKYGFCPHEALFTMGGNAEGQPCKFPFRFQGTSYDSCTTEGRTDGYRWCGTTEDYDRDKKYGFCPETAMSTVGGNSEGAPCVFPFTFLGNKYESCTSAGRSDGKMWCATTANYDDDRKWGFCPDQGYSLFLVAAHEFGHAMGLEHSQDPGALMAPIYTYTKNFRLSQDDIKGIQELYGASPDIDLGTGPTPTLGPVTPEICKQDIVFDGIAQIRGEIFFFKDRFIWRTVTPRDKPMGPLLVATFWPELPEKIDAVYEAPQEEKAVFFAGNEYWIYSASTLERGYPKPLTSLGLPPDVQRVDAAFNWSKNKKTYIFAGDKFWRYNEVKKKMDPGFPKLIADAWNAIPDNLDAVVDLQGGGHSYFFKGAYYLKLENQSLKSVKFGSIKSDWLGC
Disintegrin and metalloproteinase domain-containing protein 17, sequence (P78536 whole entry, the tested form may be a part): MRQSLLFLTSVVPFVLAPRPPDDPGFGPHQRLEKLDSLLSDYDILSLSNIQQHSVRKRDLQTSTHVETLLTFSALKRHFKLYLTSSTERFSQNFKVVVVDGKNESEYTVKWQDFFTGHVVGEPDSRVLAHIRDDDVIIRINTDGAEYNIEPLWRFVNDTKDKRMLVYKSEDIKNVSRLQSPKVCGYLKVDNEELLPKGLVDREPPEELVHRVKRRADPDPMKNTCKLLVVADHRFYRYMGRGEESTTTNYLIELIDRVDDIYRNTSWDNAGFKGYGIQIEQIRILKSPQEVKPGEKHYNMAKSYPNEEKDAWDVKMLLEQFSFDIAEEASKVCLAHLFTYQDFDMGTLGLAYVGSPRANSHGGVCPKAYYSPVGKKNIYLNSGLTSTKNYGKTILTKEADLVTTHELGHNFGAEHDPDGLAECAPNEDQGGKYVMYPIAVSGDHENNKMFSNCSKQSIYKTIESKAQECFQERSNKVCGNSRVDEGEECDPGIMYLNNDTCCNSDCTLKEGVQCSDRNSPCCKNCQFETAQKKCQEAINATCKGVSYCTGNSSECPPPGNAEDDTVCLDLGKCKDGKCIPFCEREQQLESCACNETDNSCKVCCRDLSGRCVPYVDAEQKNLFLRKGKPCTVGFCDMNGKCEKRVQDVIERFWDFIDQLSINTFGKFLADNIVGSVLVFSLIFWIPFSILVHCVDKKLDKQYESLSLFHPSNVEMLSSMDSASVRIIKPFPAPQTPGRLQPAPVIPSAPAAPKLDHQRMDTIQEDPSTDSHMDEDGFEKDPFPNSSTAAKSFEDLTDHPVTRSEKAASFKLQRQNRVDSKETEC

SMILES | pIC50 (HEK293) | further results
CCCC(C(N)=O)C(CC(C)C)C(=O)N[C@H]1CCCCN(Cc2ccc(-c3ccc(C(F)(F)F)cc3)cc2)C1=O (single isomer, unassigned) | 7.05 | –
CCC[C@H](C(N)=O)[C@@H](CC(C)C)C(=O)N[C@H]1CCCCN(Cc2cncc(-c3ccccn3)c2)C1=O | 5.06 | –
CCC[C@H](C(N)=O)[C@@H](CC(C)C)C(=O)N[C@H]1CCCCN(Cc2cncc(-c3cccnc3)c2)C1=O | 5.66 | –
CCC[C@H](C(=O)OC)[C@@H](CC(C)C)C(=O)N[C@H]1CCCCN(Cc2cccc(Oc3ccccc3)c2)C1=O | 5.22 | –
CCCC(C(N)=O)C(CC(C)C)C(=O)N[C@H]1CCCCN(Cc2cccc(-c3cccc(OC)c3)c2)C1=O (single isomer, unassigned) | 6.82 | –
CCC[C@@H](CC(=O)NNC(=O)[C@@H](CCC)[C@@H](CC(C)C)C(=O)N[C@H]1CCCCN(Cc2cccc(Oc3ccccc3)c2)C1=O)C(=O)NO | < 5.00 | –
CCC[C@H](C(=O)NN)[C@@H](CC(C)C)C(=O)N[C@H]1CCCCN(Cc2cccc(Oc3ccccc3)c2)C1=O | 5.80 | –
CCC[C@H](C(=O)O)[C@@H](CC(C)C)C(=O)N[C@H]1CCCCN(Cc2cccc(Oc3ccccc3)c2)C1=O | < 5.52 | –
CCC[C@H](C(=O)NNC(=O)[C@@H](CCC)[C@@H](CC(C)C)C(=O)N[C@H]1CCCCN(Cc2cccc(Oc3ccccc3)c2)C1=O)[C@@H](CC(C)C)C(N)=O | 6.65 | –
CCC[C@H](C(=O)NO)[C@@H](CC(C)C)C(=O)N[C@H]1CCCCN(Cc2cccc(Oc3ccccc3)c2)C1=O | 6.30 | pKi (Matrilysin): 6.18; pKi (Collagenase 3): 8.00; pKi [1]: 8.30; pKi [2]: 8.15; pKi (Interstitial collagenase): 7.68; pKi (Stromelysin-2): 6.72; pKi [3]: 5.92; pKi [4]: 8.40
CCCC(C(N)=O)C(CC(C)C)C(=O)N[C@H]1CCCCN(Cc2cccc(-c3ccc(C)cc3)c2)C1=O (single isomer, unassigned) | 7.40 | –
CCCC(C(N)=O)C(CC(C)C)C(=O)N[C@H]1CCCCN(Cc2cccc(-c3ccc(Cl)cc3Cl)c2)C1=O (single isomer, unassigned) | 7.85 | –
CCC[C@H](C(N)=O)[C@@H](CC(C)C)C(=O)N[C@H]1CCCCN(Cc2cncc(-c3ccc(F)c(Cl)c3)c2)C1=O | 8.40 | –
CCCC(C(=O)NO)C(CC(C)C)C(=O)N[C@H]1CCCCN(Cc2cccc(-c3cccc(C)c3)c2)C1=O (single isomer, unassigned) | 6.29 | –
CCC[C@H](C(=O)NOC)[C@@H](CC(C)C)C(=O)N[C@H]1CCCCN(Cc2cccc(Oc3ccccc3)c2)C1=O | 5.30 | –
CCCC(C(=O)NO)C(CC(C)C)C(=O)N[C@H]1CCCCN(Cc2cccc(-c3ccccc3OC)c2)C1=O (single isomer, unassigned) | 6.52 | –
CCC[C@H](C(N)=O)[C@@H](CC(C)C)C(=O)N[C@H]1CCCCN(Cc2cncc(-c3ccc(C(F)(F)F)cc3)c2)C1=O | 7.77 | –
CCC[C@H](C(=O)N(C)OC)[C@@H](CC(C)C)C(=O)N[C@H]1CCCCN(Cc2cccc(Oc3ccccc3)c2)C1=O | 5.30 | –
CCC[C@H](C(N)=O)[C@@H](CC(C)C)C(=O)N[C@H]1CCCCN(Cc2cccc(Nc3ccccc3)c2)C1=O | – | Cmax [5]: 17 nM; pIC50 [6]: 7.19; fraction unbound [7]: 0.015; CL/F [8]: 10 mL/min/kg; half-life [9]: 1 h; bioavailability [10]: 3%; Vss (Canis familiaris [11]): 0.4 L/kg
CCC[C@H](C(N)=O)[C@@H](CC(C)C)C(=O)N[C@H]1CCCCN(Cc2cccc(Oc3ccccc3)c2)C1=O | 7.30 | Cmax [5]: 25 nM; solubility [12]: 1 µg/mL (≈ 1.97 µM); pIC50 [6]: 7.09; fraction unbound [7]: 0.004; CL/F [8]: 31.7 mL/min/kg; half-life [9]: 0.5 h; bioavailability [10]: 8%; Vss (Canis familiaris [11]): 1.3 L/kg
CCC[C@H](C(N)=O)[C@@H](CC(C)C)C(=O)N[C@H]1CCCCN(Cc2cncc(-c3ccc(OC)cc3)c2)C1=O | 7.49 | –

SMILES | pIC50 (HEK293) | further results
CCCC(C(=O)NO)C(CC(C)C)C(=O)N[C@H]1CCCCN(Cc2cccc(-c3ccc(F)cc3)c2)C1=O (single isomer, unassigned) | 6.33 | –
CCC[C@H](C(=O)NO)[C@@H](CC(C)C)C(=O)N[C@H]1CCCCN(Cc2cccc(I)c2)C1=O | 5.52 | –
CCCC(C(=O)NO)C(CC(C)C)C(=O)N[C@H]1CCCCN(Cc2cccc(-c3cccc(F)c3)c2)C1=O (single isomer, unassigned) | 6.74 | –
CCCC(C(=O)NO)C(CC(C)C)C(=O)N[C@H]1CCCCN(Cc2cccc(-c3cccc(OC)c3)c2)C1=O (single isomer, unassigned) | 6.22 | –
CCC[C@H](C(=O)NNC(=O)[C@H](CC(C)C)[C@@H]1CCNC1=O)[C@@H](CC(C)C)C(=O)N[C@H]1CCCCN(Cc2cccc(Oc3ccccc3)c2)C1=O | < 5.00 | –
CCCC(C(N)=O)C(CC(C)C)C(=O)N[C@H]1CCCCN(Cc2cccc(-c3ccc(OC)cc3)c2)C1=O (single isomer, unassigned) | 8.10 | –
CCCC(C(=O)NO)C(CC(C)C)C(=O)N[C@H]1CCCCN(Cc2cccc(-c3ccc(F)c(Cl)c3)c2)C1=O (single isomer, unassigned) | 7.00 | –
CCCC(C(N)=O)C(CC(C)C)C(=O)N[C@H]1CCCCN(Cc2cccc(-c3ccc(F)c(Cl)c3)c2)C1=O (single isomer, unassigned) | 7.77 | Vss (Canis familiaris [13]): 0.8 L/kg; solubility [12]: 0.1 µg/mL (≈ 0.184 µM); pIC50 [6]: 7.74; CL/F [14]: 6.67 mL/min/kg; half-life [15]: 1.3 h; Cmax [16]: 116 nM; bioavailability [17]: 25%
CCCC(C(N)=O)C(CC(C)C)C(=O)N[C@H]1CCCCN(Cc2cccc(-c3ccccc3OC)c2)C1=O (single isomer, unassigned) | 7.52 | –
CCC[C@H](C(=O)NNC(=O)[C@@H](CC(N)=O)CC(C)C)[C@@H](CC(C)C)C(=O)N[C@H]1CCCCN(Cc2cccc(Oc3ccccc3)c2)C1=O | < 5.00 | –
CCCC(C(N)=O)C(CC(C)C)C(=O)N[C@H]1CCCCN(Cc2cccc(-c3ccc(C(F)(F)F)cc3)c2)C1=O (single isomer, unassigned) | 8.00 | –
CCC[C@H](C(=O)NC)[C@@H](CC(C)C)C(=O)N[C@H]1CCCCN(Cc2cccc(Oc3ccccc3)c2)C1=O | 5.30 | –
CCCC(C(N)=O)C(CC(C)C)C(=O)N[C@H]1CCCCN(Cc2cccc(-c3ccc(F)cc3)c2)C1=O (single isomer, unassigned) | 6.72 | –
CCCC(C(N)=O)C(CC(C)C)C(=O)N[C@H]1CCCCN(Cc2cccc(-c3cccc(F)c3)c2)C1=O (single isomer, unassigned) | 6.52 | –
CCCC(C(=O)NO)C(CC(C)C)C(=O)N[C@H]1CCCCN(Cc2cccc(-c3ccc(OC)cc3)c2)C1=O (single isomer, unassigned) | 6.33 | –
CCCC(C(=O)NO)C(CC(C)C)C(=O)N[C@H]1CCCCN(Cc2cccc(-c3ccc(C)cc3)c2)C1=O (single isomer, unassigned) | 6.59 | –
CCCC(C(=O)NO)C(CC(C)C)C(=O)N[C@H]1CCCCN(Cc2cccc(-c3ccccc3-c3cccc4ccccc34)c2)C1=O (single isomer, unassigned) | 6.60 | –
CCCC(C(=O)NO)C(CC(C)C)C(=O)N[C@H]1CCCCN(Cc2cccc(-c3ccc(Cl)cc3Cl)c2)C1=O (single isomer, unassigned) | 6.46 | –
CCCC(C(=O)NO)C(CC(C)C)C(=O)N[C@H]1CCCCN(Cc2cccc(-c3cccc(NC(C)=O)c3)c2)C1=O (single isomer, unassigned) | < 5.00 | –
CCCC(C(=O)NO)C(CC(C)C)C(=O)N[C@H]1CCCCN(Cc2cccc(-c3ccc(C(F)(F)F)cc3)c2)C1=O (single isomer, unassigned) | 6.64 | –
